Compound activity as filed in PubChem BioAssay.
Shown is part of a subset that was picked to be rich in hits.
S1P4 agonist – S1P4 receptor agonists, primary screen, cell-based | Sphingosine 1-phosphate receptor 4 (Homo sapiens), O95977 | S1P4-expressing cell line, agonist reporter assay | activation, % at 4.98 µM | 0.35% of 220,000 active; in the data active = activation above about 11%
S1P4 antagonist – S1P4 receptor antagonists, primary screen, cell-based | AID 1510, 2009 | 0.26% of 220,000 active | Sphingosine 1-phosphate receptor 4 (Homo sapiens), O95977 | inhibition, % at 4.98 µM | S1P4-expressing cells, antagonist mode, reporter read-out; in the data active = inhibition above about 29%
MDM2 E3 inh – MDM2-luciferase reporter signal enhancers, primary screen, MDM2 E3 ligase inhibitor project, cell-based, luminescence, 1536-well | E3 ubiquitin-protein ligase Mdm2 (Homo sapiens), Q00987 | cell-based MDM2 ubiquitination luciferase reporter, 2 h; 0 = plate control, 100 = twice control, blank-subtracted | signal enhancement, % at 5 µM | 0.11% of 210,000 active | AID 1230, 2008;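 active = signal enhancement of 30% or more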;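 note: luminescence tracks abundance of the self-degrading MDM2-luciferase fusion protein; higher signal means inhibition of MDM2 E3 ligase activity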
Target sequence (Q00987 whole entry, looked up, the tested form may be a part): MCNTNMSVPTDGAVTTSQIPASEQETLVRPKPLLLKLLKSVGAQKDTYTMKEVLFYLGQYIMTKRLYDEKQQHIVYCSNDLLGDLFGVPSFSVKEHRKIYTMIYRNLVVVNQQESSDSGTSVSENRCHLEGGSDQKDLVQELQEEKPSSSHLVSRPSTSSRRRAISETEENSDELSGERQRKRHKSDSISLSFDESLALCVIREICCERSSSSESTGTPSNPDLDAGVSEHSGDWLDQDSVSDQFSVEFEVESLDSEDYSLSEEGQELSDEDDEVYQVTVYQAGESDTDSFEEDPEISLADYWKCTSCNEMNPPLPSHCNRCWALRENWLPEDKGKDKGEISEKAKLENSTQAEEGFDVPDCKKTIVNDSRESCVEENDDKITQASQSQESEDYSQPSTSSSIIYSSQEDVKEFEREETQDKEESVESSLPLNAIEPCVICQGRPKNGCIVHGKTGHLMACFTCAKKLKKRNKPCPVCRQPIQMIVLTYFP
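Timing – 2 h compound exposure at 37 °C · Assay system – mammalian cells stably expressing self-ubiquitinating, self-degrading MDM2 E3–luciferase fusion · Amount – 2000 cells seeded into each well · Measure – % luminescence enhancement versus blank-corrected plate control mean · Measured by – SteadyLite luminescence, 15 min reagent step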
Lmaj promast – Leishmania major promastigote growth inhibition, primary screen; Leishmania major promastigotes, resazurin fluorescence viability; inhibition, % at 10 µM; 9% of 200,000 active; AID 1063, 2008; in the data active = inhibition above about 50%;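 note: promastigotes grown with compound for 44 hours at 28 °C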
S1P3 antagonist – S1P3 receptor antagonists, primary screen, cell-based; Sphingosine 1-phosphate receptor 3 (Homo sapiens), Q99500; inhibition, % at 4.98 µM; AID 485, 2006; 0.27% of 170,000 active; CHO S1P3 NFAT-BLA reporter, FRET fluorescence, antagonist mode;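 active = inhibition above the plate cutoff, the mean inhibition of test wells on that plate plus 3 SD, cut at about 28% in these data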;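 note: cells challenged with S1P at its EC80 of 0.8 µM; blue over green emission ratio from cleaved BLA substrate after 4 h stimulation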
Numbers stand for hits; i = inactive; nt = no result given.

SMILES	S1P4 agonist	S1P4 antagonist	MDM2 E3 inh	Lmaj promast	S1P3 antagonist
N=c1c(C(=O)NCc2ccc(F)cc2)cc2c(=O)n3ccccc3nc2n1CCCN1CCOCC1	14	i	i	60	i
COc1cccc2c1C(=O)C=C(C)C2=O	i	i	i	99.3	i
Cc1ccc(-c2nn(-c3ccccc3)cc2NC(=O)CCl)cc1	i	i	i	93.3	i
C=C1SC(Nc2c(C)cc(C)cc2C)=NC12CCCCC2	i	i	i	nt	i
CCN(CC)CCN1CCn2c3c(c4cc(C)ccc42)CCCC31 (configuration not stated)	i	i	nt	100.1	i
Cc1ccc(OCCCn2ccnc2)c([N+](=O)[O-])c1	i	i	i	72.1	i
O=C(CCl)Nc1cc(-c2ccccc2)nn1-c1ccccc1	i	i	i	98.5	nt
N=c1n(CCN2CCOCC2)c2ccccc2n1CC(=O)c1ccc(Cl)c(Cl)c1	i	i	i	66	i
COc1ccc(N2CCN(C(=O)CSc3ncccc3-c3nc4ccccc4[nH]3)CC2)cc1	i	i	nt	58	i
CCn1c(/C=C/Nc2ccccc2)[n+](CC)c2ccc(Cl)cc21	i	i	i	91.5	i
COc1ccccc1S(=O)(=O)CC(O)COc1ccc(F)cc1Cl (configuration not stated)	i	i	i	i	i
S=C(Nc1ccc(Cl)cc1)N1CCN(Cc2ccccc2)CC1	i	i	i	i	i
O=C(CNC(=O)c1cccc(Br)c1)N/N=C/c1cn[nH]c1-c1ccccc1	i	i	i	67.1	i
C(=C\c1ccccc1)/C=N/Nc1nc(N2CCOCC2)nc(N2CCOCC2)n1	i	i	i	i	nt
O=C(COc1ccc(Cl)cc1Cl)N/N=C/c1ccc(OC2OC(CO)C(O)C(O)C2O)cc1 (configuration not stated)	i	i	i	nt	i
COCC(=O)NNS(=O)(=O)c1ccccc1[N+](=O)[O-]	i	i	i	54	i
Cn1cc(Br)c(C(=O)NC2CCCCC2)n1	i	i	i	i	i
COC(=O)c1cccc(Oc2cccc(C(F)(F)F)c2)n1	i	i	i	i	i
CCCCn1c(NCc2ccccc2NS(=O)(=O)c2ccc(C)cc2)nc2ccccc21	i	i	i	i	nt
CC(OC(=O)CCN1C(=O)c2cccc([N+](=O)[O-])c2C1=O)C(=O)Nc1cc(Cl)cc(Cl)c1 (configuration not stated)	i	i	i	54	i
Cc1ccc(C)c(NC(=O)C(c2ccccc2)N2CCOCC2)c1 (configuration not stated)	i	i	i	i	i
COC(=O)c1cc(NC(=O)CC2NC3CCCCC3NC2=O)cc(C(=O)OC)c1 (configuration not stated)	i	i	i	i	nt
O=C1COc2ccc(C(=O)/C=C/c3ccccc3)cc2N1	i	i	i	84	i
COC(=O)c1cc2c(ccn2-c2ccc(F)cc2)n1Cc1cccc(OC)c1	i	i	i	98	i
CC1(C)CC(=O)C2=C(C1)NC1=C(C(=O)c3ccccc31)C2c1ccc(O)cc1 (configuration not stated)	i	i	i	i	i
SMILES	S1P4 agonist	S1P4 antagonist	MDM2 E3 inh	Lmaj promast	S1P3 antagonist
CCOC(=O)c1sc(NC(=O)CCN2CC(C)OC(C)C2)c(C(=O)OCC)c1C (configuration not stated)	i	i	i	i	nt
Cc1cccc(C)c1-n1c(C)cc(/C=N/NC(N)=S)c1C	i	i	i	97	nt
COc1ccccc1/C=C(/C(=O)OCC(=O)Nc1ccccc1C)c1ccccc1	i	i	i	i	i
O=C(NC1CC1)c1ccc2c(c1)C1C3CCC(C3)C1C(c1ccccc1)N2 (configuration not stated)	i	i	i	i	i
O=c1c2ccccc2c(C=NCCCN2CCOCC2)c(O)n1Cc1ccc2c(c1)OCO2	i	i	i	85.6	i
CCOC(=O)C1=C(c2ccccc2)Nc2ncnn2C1c1cc(OC)ccc1OC (configuration not stated)	i	i	i	100	i
COc1ccc(C(=O)/C=C/c2ccc(OC)cc2OC)c(O)c1	i	i	i	i	i
CN(C)CCOCCOc1ccc(Cl)cc1Br	i	i	i	92.6	i
O=C(O)CCC(=O)N1CCN(c2ncccn2)CC1	i	i	i	nt	i
COc1ccc(-n2nnnc2SCC(=O)Nc2ccccc2N2CCOCC2)cc1	i	i	i	98.6	i
